Among the data in ChEMBL document CHEMBL2046324, “Synthesis and biological evaluation of 1-arylsulfonyl-5-(N-hydroxyacrylamide)indoles as potent histone deacetylase inhibitors with antitumor activity in vivo” (J Med Chem, 2012) are IC50, GI50 and Ratio IC50 values, retold here.

One experiment has as its target Histone deacetylase. The experiment is described as follows: Inhibition of HDAC in human HeLa cell nuclear extract after 30 mins by fluorescence microplate reader. The experiment is classed as protein assay.
The next experiment relates to PC-3. The experiment is described as follows: cells. The experiment is classed as functional. As to conditions: Homo sapiens, PC-3, 48 h.
The subject of a further experiment is MDA-MB-231. Put plainly: cells. The experiment is classed as functional. As to conditions: Homo sapiens, MDA-MB-231, 48 h.
In the next experiment the test system is A549. Put plainly: Growth inhibition of human A549 cells after 48 hrs by SRB assay. Type of experiment: functional. The method in brief:
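A549 cells were grown in RPMI 1640 with 10% FBS and 2 mM glutamine at 37 °C in 5% CO₂, then seeded in medium with 5% FBS. A 24 h TCA-fixed plate gave T₀. Cells were exposed to compound or DMSO for 48 h, fixed with 10% TCA and stained with 0.4% SRB; bound dye was solubilized in 10 mM Tris and read at 515 nm. GI₅₀ was the concentration halving net protein increase. At least three independent experiments.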
(The SRB assay estimates cell density from bound dye.)

The nature of the next experiment: cells. The experiment is classed as functional, Hep 3B2. The conditions noted are these: Homo sapiens, Hep3B, 48 h.
The next experiment deals with Histone deacetylase 1 (Homo sapiens, UniProt Q13547). The experiment is described as follows: Inhibition of human recombinant HDAC1 after 30 mins by fluorometric assay.
Another experiment concerns the target Histone deacetylase 2 (Homo sapiens, UniProt Q92769). Put plainly: Inhibition of human recombinant HDAC2 after 30 mins by fluorometric assay.
The target in experiment [1] is T1, Protein deacetylase HDAC6 (Homo sapiens, UniProt Q9UBN7).
T1 sequence (Q9UBN7 whole entry): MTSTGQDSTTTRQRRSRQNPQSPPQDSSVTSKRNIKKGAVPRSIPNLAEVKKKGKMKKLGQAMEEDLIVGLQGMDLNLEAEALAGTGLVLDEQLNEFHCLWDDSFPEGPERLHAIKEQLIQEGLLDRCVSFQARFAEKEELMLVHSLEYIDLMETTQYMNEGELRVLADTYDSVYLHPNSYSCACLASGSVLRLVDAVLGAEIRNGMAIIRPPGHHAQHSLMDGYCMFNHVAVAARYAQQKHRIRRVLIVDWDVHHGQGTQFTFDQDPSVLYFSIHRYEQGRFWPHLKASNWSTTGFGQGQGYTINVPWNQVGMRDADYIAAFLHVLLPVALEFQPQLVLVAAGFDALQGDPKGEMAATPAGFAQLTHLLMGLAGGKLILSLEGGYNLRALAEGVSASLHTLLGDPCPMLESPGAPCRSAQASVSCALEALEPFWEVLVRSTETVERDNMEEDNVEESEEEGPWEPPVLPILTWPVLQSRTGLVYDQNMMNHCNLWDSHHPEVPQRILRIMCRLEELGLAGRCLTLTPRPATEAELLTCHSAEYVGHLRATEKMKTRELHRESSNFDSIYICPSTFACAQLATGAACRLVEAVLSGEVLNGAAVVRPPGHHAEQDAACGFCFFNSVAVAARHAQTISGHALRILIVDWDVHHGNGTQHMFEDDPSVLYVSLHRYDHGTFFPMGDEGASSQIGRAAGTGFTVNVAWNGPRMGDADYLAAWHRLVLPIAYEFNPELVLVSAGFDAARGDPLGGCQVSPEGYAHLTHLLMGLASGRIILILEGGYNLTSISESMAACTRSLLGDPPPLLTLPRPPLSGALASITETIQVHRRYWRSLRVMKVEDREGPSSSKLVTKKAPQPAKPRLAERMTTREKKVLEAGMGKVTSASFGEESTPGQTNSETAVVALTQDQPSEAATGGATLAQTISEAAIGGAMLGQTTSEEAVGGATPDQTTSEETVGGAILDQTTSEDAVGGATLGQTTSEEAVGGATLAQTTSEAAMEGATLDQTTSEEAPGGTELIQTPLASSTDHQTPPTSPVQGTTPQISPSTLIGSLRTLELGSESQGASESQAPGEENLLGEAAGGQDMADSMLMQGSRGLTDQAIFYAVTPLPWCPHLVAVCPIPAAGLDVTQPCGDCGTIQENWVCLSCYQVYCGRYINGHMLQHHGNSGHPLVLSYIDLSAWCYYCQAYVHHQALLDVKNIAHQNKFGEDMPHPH
Put plainly: Inhibition of human recombinant HDAC6 after 30 mins by fluorometric assay.

The species named for the next experiment is Homo sapiens. The experiment is described as follows: Selectivity ratio of IC50 for human HDAC1 to IC50 for human HDAC6.

SMILES strings stand for the structures.

Sequence of Histone deacetylase 1 (Q13547 whole entry): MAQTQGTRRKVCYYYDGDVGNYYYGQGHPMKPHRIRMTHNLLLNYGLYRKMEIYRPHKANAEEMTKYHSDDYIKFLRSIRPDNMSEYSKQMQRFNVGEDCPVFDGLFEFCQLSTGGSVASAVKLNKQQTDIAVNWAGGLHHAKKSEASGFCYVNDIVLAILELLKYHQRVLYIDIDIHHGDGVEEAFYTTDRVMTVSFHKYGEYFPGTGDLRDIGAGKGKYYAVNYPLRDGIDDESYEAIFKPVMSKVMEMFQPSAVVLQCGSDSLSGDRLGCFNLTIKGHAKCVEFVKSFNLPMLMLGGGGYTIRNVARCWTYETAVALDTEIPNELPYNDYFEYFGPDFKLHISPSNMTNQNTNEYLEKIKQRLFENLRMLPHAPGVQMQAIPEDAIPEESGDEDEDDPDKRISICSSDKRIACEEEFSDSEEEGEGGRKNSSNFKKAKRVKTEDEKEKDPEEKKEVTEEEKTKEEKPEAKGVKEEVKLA
Sequence of Histone deacetylase 2 (Q92769 whole entry): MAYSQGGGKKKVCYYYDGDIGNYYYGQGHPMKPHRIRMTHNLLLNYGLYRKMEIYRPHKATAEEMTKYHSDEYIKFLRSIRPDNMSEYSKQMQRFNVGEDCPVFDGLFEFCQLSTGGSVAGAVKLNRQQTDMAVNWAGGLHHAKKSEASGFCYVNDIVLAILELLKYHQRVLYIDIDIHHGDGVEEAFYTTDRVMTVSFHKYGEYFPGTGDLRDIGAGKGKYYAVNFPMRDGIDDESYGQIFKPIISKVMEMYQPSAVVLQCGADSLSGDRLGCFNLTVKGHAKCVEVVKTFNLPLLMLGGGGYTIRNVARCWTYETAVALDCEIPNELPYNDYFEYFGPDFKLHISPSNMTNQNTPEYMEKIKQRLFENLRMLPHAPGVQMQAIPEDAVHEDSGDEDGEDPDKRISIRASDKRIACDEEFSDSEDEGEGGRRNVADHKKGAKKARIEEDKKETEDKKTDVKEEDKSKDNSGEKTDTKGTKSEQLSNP

In general, IC50 refers to the concentration that gives 50% inhibition. A word on the GI50: it is the concentration giving 50% growth inhibition. High values mean less potent growth inhibition, low ones more potent growth inhibition. At Histone deacetylase, `O=C(NO)c1ccc2c(ccn2S(=O)(=O)c2ccccc2)c1` returned a half-maximal inhibitory concentration (IC50) of over 1000 nM. Besides, the concentration for 50% growth inhibition (GI50) with PC-3 was 7260 nM; in the experiment on MDA-MB-231, 5680 nM; with A549 (Homo sapiens, A549, 48 h), over 10000 nM; in “cells”, over 10000 nM.

`O=C(/C=C/c1ccc2c(ccn2Cc2ccccc2)c1)NO`: the concentration for half-maximal inhibition (IC50) on Histone deacetylase amounted to 32.1 nM; on Histone deacetylase 1, 71.2 nM; on Histone deacetylase 2, 381 nM; in [1], 40.4 nM. Besides, the GI50 with PC-3 was determined as 1230 nM; with MDA-MB-231, 1180 nM; with A549 (Homo sapiens, A549, 48 h) it was 2370 nM; in “cells” it was 860 nM.

At Histone deacetylase, `O=C(/C=C/c1ccc2[nH]cc(S(=O)(=O)c3ccccc3)c2c1)NO` gave an IC50 of 275.2 nM. Further, the GI50 came out at 1260 nM in the experiment with PC-3; 1250 nM in the experiment on MDA-MB-231; 3330 nM in the experiment on A549 (Homo sapiens, A549, 48 h); 1270 nM in “cells”.

`O=C(CCCCCCC(=O)Nc1ccccc1)NO` [VORINOSTAT] registered a concentration for 50% growth inhibition (GI50) with A549 of 1850 nM.

On to `O=C(/C=C/c1cccc2ccn(S(=O)(=O)c3ccccc3)c12)NO`, for which the half-inhibitory concentration (IC50) at Histone deacetylase is over 1000 nM. Also, the concentration for 50% growth inhibition (GI50) in the experiment on PC-3 was determined as 4750 nM; in the experiment with MDA-MB-231, 7710 nM; in the experiment on A549 (Homo sapiens, A549, 48 h), 5500 nM; in the experiment “cells”, 3820 nM.

On Histone deacetylase, `O=C(/C=C/c1cn(S(=O)(=O)c2ccccc2)c2ccccc12)NO` gave an IC50 of over 1000 nM. Also, the GI50 was found to be 5770 nM in the experiment on PC-3; 8140 nM with MDA-MB-231; 7060 nM in the experiment on A549 (Homo sapiens, A549, 48 h); 8870 nM in “cells”.

On to `O=C(/C=C/c1ccc2[nH]ccc2c1)NO`, for which the IC50 against Histone deacetylase is recorded as over 1000 nM. The GI50 stood at 4800 nM in the experiment on PC-3; 4370 nM in the experiment with MDA-MB-231; 9070 nM with A549 (Homo sapiens, A549, 48 h); 3650 nM in “cells”.

`O=C(/C=C/c1cccc2c1ccn2S(=O)(=O)c1ccccc1)NO` gave an IC50 against Histone deacetylase of 170.9 nM. In addition, the GI50 stood at 3670 nM in the experiment with PC-3; 4160 nM with MDA-MB-231; 6700 nM with A549 (Homo sapiens, A549, 48 h); 4320 nM in “cells”.

`O=C(/C=C/c1ccc2c(ccn2C(=O)c2ccccc2)c1)NO` registered an IC50 at Histone deacetylase of 757.6 nM. The GI50 was 2320 nM in the experiment on PC-3; 3180 nM in the experiment with MDA-MB-231; 5800 nM with A549 (Homo sapiens, A549, 48 h); 2400 nM in “cells”.

`COc1ccc(S(=O)(=O)n2ccc3cc(/C=C/C(=O)NO)ccc32)cc1OC`: the IC50 on Histone deacetylase was 9.7 nM; at Histone deacetylase 1, 18.1 nM; on Histone deacetylase 2, 2.3 nM; in [1], 45.4 nM. Moreover, the GI50 in the experiment with PC-3 turned out to be 930 nM; in the experiment on MDA-MB-231 it was 370 nM; in the experiment on A549 (Homo sapiens, A549, 48 h), 560 nM; in “cells”, 360 nM.

As to `COc1ccc(S(=O)(=O)n2ccc3cc(/C=C/C(=O)NO)ccc32)cc1`, the 50% inhibitory concentration (IC50) against Histone deacetylase worked out at 6.8 nM; at Histone deacetylase 1, 125 nM; at Histone deacetylase 2, 362 nM; in experiment [1] it was 3.3 nM. Besides, the 50% growth inhibitory concentration (GI50) was 800 nM in the experiment on PC-3; 750 nM in the experiment with MDA-MB-231; 1180 nM in the experiment on A549 (Homo sapiens, A549, 48 h); 550 nM in “cells”. Besides, the Ratio IC50 in the experiment listed under Homo sapiens came to 40.

Take `O=C(/C=C/c1ccc2ccn(S(=O)(=O)c3ccccc3)c2c1)NO`: on Histone deacetylase, the concentration for half-maximal inhibition (IC50) was determined as 254 nM. For the same compound, the GI50 with PC-3 worked out at 2400 nM; in the experiment on MDA-MB-231, 2410 nM; in the experiment with A549 (Homo sapiens, A549, 48 h), 5300 nM; in “cells”, 2120 nM.

Turning to `O=C(/C=C/c1ccc2c(ccn2S(=O)(=O)c2ccc([N+](=O)[O-])cc2)c1)NO`, the half-inhibitory concentration (IC50) against Histone deacetylase was determined as 12.6 nM; at Histone deacetylase 1, 69.9 nM; on Histone deacetylase 2 it was 189 nM; in experiment [1] it was 18.3 nM. The GI50 in the experiment with PC-3 amounted to 850 nM; in the experiment with MDA-MB-231, 750 nM; in the experiment on A549 (Homo sapiens, A549, 48 h) it was 1210 nM; in the experiment “cells”, 560 nM.

Take `O=C(/C=C/c1ccc2c(ccn2-c2ccccc2)c1)NO`: the concentration for half-maximal inhibition (IC50) on Histone deacetylase is listed as 186.5 nM. Further, the GI50 in the experiment on PC-3 amounted to 1540 nM; in the experiment with MDA-MB-231, 1730 nM; in the experiment on A549 (Homo sapiens, A549, 48 h), 2850 nM; in the experiment “cells”, 1320 nM.

With `O=C(/C=C/c1ccc2c(ccn2S(=O)(=O)c2ccc(F)cc2)c1)NO`, the IC50 on Histone deacetylase was found to be 16.8 nM; on Histone deacetylase 1, 33.2 nM; at Histone deacetylase 2 it was 199 nM; in [1] it was 59.2 nM. In addition, the GI50 in the experiment with PC-3 was determined as 390 nM; in the experiment with MDA-MB-231 it was 660 nM; with A549 (Homo sapiens, A549, 48 h) it was 750 nM; in “cells”, 640 nM.

With `O=C(CCc1ccc2c(ccn2S(=O)(=O)c2ccccc2)c1)NO`, the IC50 against Histone deacetylase is listed as 407.5 nM. In addition, the GI50 in the experiment with PC-3 was 2070 nM; in the experiment with MDA-MB-231 it was 2210 nM; in the experiment with A549 (Homo sapiens, A549, 48 h), 4040 nM; in “cells”, 2560 nM.
